# Legend:
# [1] = system: PANC-1; test: Antioxidant activity in human PANC-1 cells assessed as decrease in high glucose induced ROS production by measuring minimum fractional index at 5 uM incubated for 24 hrs by DCFDA-staining based flow cytometry analysis; type: functional
# Procedure, shortened: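 PANC-1 cells (1 × 10⁵/well) grown 24 h at 37 °C, 5% CO₂, then pre-treated 1 h with 5 μM compound. Exposed to glucose (stated 10 μM) for 23 h. Stained with 10 μM DCFH-DA for 30 min at 37 °C, rinsed, and ROS read by flow cytometry as DCFDA/FITC mean fluorescence intensity.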
# [2] = system: PANC-1; test: (§1) Anti-diabetic activity against high glucose induced human PANC-1 cells assessed as decrease in glucose induced alpha-amylase expression by measuring by measuring minimum fractional index at 5 uM incubated for 23 hrs and measured after 24 hrs by flow cytometric analysis (reference value: 2887 +/- 95.87); type: functional
# [3] = system: PANC-1; test: as §1, with “alpha-glucosidase” for “alpha-amylase”, “4361” for “2887”, “257.83)” for “95.87)”; type: functional
# [4] = species: Rattus norvegicus; test: (§2) Anti-diabetic activity in high glucose induced alpha-amylase expression in fasted STZ-induced diabetic Wistar rat model assessed as alpha- glucosidase level in pancreas by measuring minimum fractional index in presence of pioglitazone incubated for 23 hrs and measured after 24 hrs by flow cytometric analysis (reference value: 3063 +/- 149.2); type: functional
# [5] = system: Rattus norvegicus; test: Antioxidant activity in fasted STZ-induced diabetic Wistar rat model assessed as increase in high glucose induced ROS production in pancreas by measuring minimum fractional index at 10 mg/kg, po administration for 21 days; type: functional; conditions: time 21 day
# Procedure, shortened: (§3)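 Rat pancreas mashed through a 70 μm strainer in FACS buffer. Processed by centrifugation (300 × g and 800 × g, 21 °C), 42% Percoll and 5 min RBC lysis. Cells washed, stained with DCFH-DA, and ROS read on a flow cytometer.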
# [6] = Toxicity against STZ-induced diabetic Wistar rat model assessed as body weight loss at 10 mg/kg, po measured on day 14; type: organism-based; conditions: in vivo, 336 h, time 14 day
# Procedure, shortened: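 STZ given on day 1; oral treatment started day 14, with vehicle 0.5% CMC in controls. Six groups: normal, vehicle, STZ, STZ + two test compounds, STZ + pioglitazone. Blood glucose (tail puncture, glucometer) and body weight recorded on days 1, 4, 14 and 35. One-way ANOVA.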
# [7] = species: Rattus norvegicus; test: as §2, with “alpha-amylase” for “alpha- glucosidase”, “2590 + 199.74)” for “3063 +/- 149.2)”; type: functional
# [8] = system: Rattus norvegicus; test: Antioxidant activity in fasted STZ-induced diabetic Wistar rat model assessed as decrease in high glucose induced ROS production in pancreas by measuring minimum fractional index at 10 mg/kg, po administration for 21 days in presence of pioglitazone days and measured on day 35; type: functional; conditions: time 21 day; procedure, shortened: as §3
# [9] = Toxicity against STZ-induced diabetic Wistar rat model assessed as body weight loss in presence of pioglitazone at 10 mg/kg, po measured on day 14; type: organism-based; conditions: in vivo
# [10] = Inhibition of porcine pancreatic alpha-amylase using starch as substrate preincubated for 10 min followed by substrate addition and measured after 20 min by absorbance based analysis; parameters: species or system Sus scrofa
# Procedure, shortened: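 Porcine α-amylase (1 U mL⁻¹) pre-incubated with compound 10 min at 25 °C in phosphate buffer pH 6.8. 1% starch added, then 15 min at 37.5 ± 2 °C. Quenched with DNS reagent, heated 70 °C 20 min, diluted with buffer, A540 read, in triplicate. Final concentrations 100–1 μM from DMSO dilutions; IC50 from a linear fit of % inhibition at y = 50.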
# [11] = target: alpha-glucosidase (Saccharomyces cerevisiae); test: Inhibition of Saccharomyces cerevisiae alpha-glucosidase using 4-nitrophenyl-alpha-D-glucopyranoside as substrate incubated with compound for 15 to 20 min by absorbance based analysis
# [12] = system: PANC-1; test: Cytotoxicity against human PANC-1 cells assessed as inhibition of cell viability at upto 100 uM incubated for 24 hrs by MTT assay; type: toxicity, cell-based; conditions: panc-1, 24 h
# Procedure, shortened: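 PANC-1 cells seeded at 9 × 10³ per well, triplicate, 24 h at 37 °C, 5% CO₂. Treated with 5, 10, 20, 40, 60, 80 and 100 μM for another day. MTT (5 mg mL⁻¹ stock) 3 h at 37 °C, plates centrifuged, formazan dissolved in DMSO 30 min dark, A570. Viability compared by one-way ANOVA with Tukey test.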
IC50 [10] [µM],IC50 [11] [µM],SMILES,Activity_index [1],Activity [12],further results
44,58.44,O=C1/C(=C2/SC(=O)N(Cc3cccc([N+](=O)[O-])c3)C2=O)Nc2ccccc21,3041,Non-toxic,
60.1,46.51,CCOc1cc(/C=C2\SC(=O)N(Cc3cccc([N+](=O)[O-])c3)C2=O)ccc1OCc1ccc(F)cc1,2438,Non-toxic,
48.7,42.24,CCOc1cc(/C=C2\SC(=O)N(Cc3cccc([N+](=O)[O-])c3)C2=O)ccc1OS(=O)(=O)c1ccc(C)cc1,957,Non-toxic,
50.8,53.18,O=C1/C(=C2/SC(=O)N(Cc3cccc([N+](=O)[O-])c3)C2=O)Nc2ccc(Cl)cc21,3063,Non-toxic,
61,68.76,O=C1/C(=C2/SC(=O)N(Cc3cccc([N+](=O)[O-])c3)C2=O)Nc2ccc(Br)cc21,2982,Non-toxic,

# Further lines, the molecule ahead of its results:
SMILES,IC50 [10] [µM],IC50 [11] [µM],Activity_index [1],Activity [12],further results
C[C@H]1O[C@H](O[C@H]2[C@H](O)[C@@H](O)[C@@H](O[C@H]3[C@H](O)[C@@H](O)C(O)O[C@@H]3CO)O[C@@H]2CO)[C@H](O)[C@@H](O)[C@@H]1N[C@H]1C=C(CO)[C@@H](O)[C@H](O)[C@H]1O (some centres undefined) [ACARBOSE],,,149,,Activity index [2]: 114; Activity index [3]: 170
CN(N=O)C(=O)N[C@@H]1[C@@H](O)[C@H](O)[C@@H](CO)O[C@@H]1O [STREPTOZOSIN],,,,,Activity_index [4]: 720; Activity_index [5]: 3762; Activity [6]: Toxic; Activity_index [7]: 230; Activity_index [8]: 221; Activity [9]: Toxic
CCOc1cc(/C=C2\SC(=O)N(Cc3cccc([N+](=O)[O-])c3)C2=O)ccc1OCc1ccc([N+](=O)[O-])cc1,93.5,38.33,676,Non-toxic,
CCOc1cc(/C=C2\SC(=O)N(Cc3cccc([N+](=O)[O-])c3)C2=O)ccc1OCc1ccccc1,55.6,31.2,898,Non-toxic,
CCOc1cc(/C=C2\SC(=O)N(Cc3cccc([N+](=O)[O-])c3)C2=O)ccc1OCc1cccc([N+](=O)[O-])c1,64.8,99.1,4225,Non-toxic,
CCOc1cc(/C=C2\SC(=O)N(Cc3cccc([N+](=O)[O-])c3)C2=O)ccc1OCc1ccc(C)cc1,54.2,20.31,230,Non-toxic,
CCOc1cc(/C=C2\SC(=O)N(Cc3cccc([N+](=O)[O-])c3)C2=O)ccc1OCc1ccc(Cl)cc1,126,96.15,4225,Non-toxic,

# Reference: ChEMBL document CHEMBL6074625, “Thiazolidine-2,4-dione hybrids as dual alpha-amylase and alpha-glucosidase inhibitors: design, synthesis, in vitro and in vivo anti-diabetic evaluation” (RSC Med Chem, 2024)
